In ChEMBL document CHEMBL3994673, “Design and Synthesis of Potent and Selective PIM Kinase Inhibitors by Targeting Unique Structure of ATP-Binding Pocket” (ACS Med Chem Lett, 2017):
≈ marks a conversion by molar mass, not a printed value. One block for each compound: values may come before it.

Columns and labels:
[1] = Growth inhibition of human MOLM16 cells after 72 hrs by CCK8 assay; type: functional, cell-based; conditions: MOLM16, 72 h
WI-38 = assay: Growth inhibition of human WI38 cells after 48 hrs by CCK8 assay; type: cell-based; conditions: WI-38, 48 h
Procedure, shortened: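 Cells incubated with compound for 48 h for growth inhibition.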

[2] = biological target: Protein kinase C alpha type (Homo sapiens) (UniProt P17252); assay: Inhibition of full length recombinant human N-terminal GST-tagged PKCalpha (1 to 672 residues) expressed in baculovirus infected sf21 cells at 200 nM using PKC peptide as substrate by electrophoretic mobility shift assay relative to control
Procedure, shortened: (§1)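 Single-point screen of a 52-kinase panel with compound at 200 nM, read as % inhibition of each kinase; run by a contract lab (Carna Biosciences).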

[3] = biological target: T1, Serine/threonine-protein kinase pim-1 (Homo sapiens, UniProt P11309); assay: Inhibition of PIM1 (unknown origin) using 5-FAM-RSRHSSYPAGT-CONH2 as substrate after 2 hrs by electrophoretic mobility shift assay
[4] = biological target: Rho-associated protein kinase 1 (Homo sapiens) (UniProt Q13464); assay: Inhibition of recombinant human N-terminal GST-tagged ROCK1 catalytic domain (1 to 477 residues) expressed in baculovirus infected sf21 cells at 200 nM using LIMKtide as substrate by electrophoretic mobility shift assay relative to control; procedure, shortened: as §1
[5] = biological target: Death-associated protein kinase 1 (Homo sapiens) (UniProt P53355); assay: Inhibition of recombinant human N-terminal GST-tagged DAPK1 catalytic domain (1 to 289 residues) expressed in baculovirus infected sf21 cells at 200 nM using DAPK1tide as substrate by electrophoretic mobility shift assay relative to control; procedure, shortened: as §1
[6] = biological target: T2, Serine/threonine-protein kinase pim-2 (Homo sapiens, UniProt Q9P1W9); assay: Inhibition of full length recombinant human N-terminal GST-tagged PIM2 (1 to 311 residues) expressed in baculovirus infected sf21 cells using S6K2 peptide as substrate by electrophoretic mobility shift assay
[7] = biological target: T2, Serine/threonine-protein kinase pim-2; assay: Inhibition of full length recombinant human N-terminal GST-tagged PIM2 (1 to 311 residues) expressed in baculovirus infected sf21 cells at 200 nM using S6K2 peptide as substrate by electrophoretic mobility shift assay relative to control; procedure, shortened: as §1
[8] = Aqueous solubility of the compound in pH 7.4 PBS by HPLC-UV method; type: physicochemical
Procedure, shortened: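 Tested in PBS pH 7.4 with a final DMSO concentration of 2%; performed by a contract lab (Cerep).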

hERG (KCNH2) = hERG (KCNH2) (Homo sapiens, UniProt Q12809); assay: Inhibition of human ERG expressed in CHO cells at 10 uM by patch clamp method relative to control; type: cell-based; conditions: CHO cells expressing human ERG
Procedure, shortened: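 hERG block measured by patch clamp with compound at 10 μM; performed by a contract lab (Cerep).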

[9] = Permeability in human Caco2 cells at 10 uM; type: ADME, cell-based; conditions: Caco-2, read-out: permeability
Procedure, shortened: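 Caco-2 monolayer permeability measured with compound at 10 μM, reported in units of 10–6 cm/s; performed by a contract lab (Cerep).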

[10] = Stability in human liver microsomes assessed as parent compound remaining at 1 uM after 1 hr; type: ADME, microsome; conditions: read-out: Stability
Procedure, shortened: (§2)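 Compound at 1 μM incubated with liver microsomes (0.3 mg/mL protein) at 37 °C for 1 h; value is percent of parent remaining. Performed by a contract lab (Cerep).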

[11] = Stability in mouse liver microsomes assessed as parent compound remaining at 1 uM after 1 hr; type: ADME, microsome; conditions: read-out: Stability; procedure, shortened: as §2
[12] = biological target: T3, Serine/threonine-protein kinase D2 (Homo sapiens) (UniProt Q9BZL6); assay: Inhibition of full length recombinant human N-terminal GST-tagged PKD2 (1 to 878 end residues) expressed in baculovirus infected sf21 cells at 200 nM using GS peptide as substrate by electrophoretic mobility shift assay relative to control; procedure, shortened: as §1
T3 sequence (whole entry): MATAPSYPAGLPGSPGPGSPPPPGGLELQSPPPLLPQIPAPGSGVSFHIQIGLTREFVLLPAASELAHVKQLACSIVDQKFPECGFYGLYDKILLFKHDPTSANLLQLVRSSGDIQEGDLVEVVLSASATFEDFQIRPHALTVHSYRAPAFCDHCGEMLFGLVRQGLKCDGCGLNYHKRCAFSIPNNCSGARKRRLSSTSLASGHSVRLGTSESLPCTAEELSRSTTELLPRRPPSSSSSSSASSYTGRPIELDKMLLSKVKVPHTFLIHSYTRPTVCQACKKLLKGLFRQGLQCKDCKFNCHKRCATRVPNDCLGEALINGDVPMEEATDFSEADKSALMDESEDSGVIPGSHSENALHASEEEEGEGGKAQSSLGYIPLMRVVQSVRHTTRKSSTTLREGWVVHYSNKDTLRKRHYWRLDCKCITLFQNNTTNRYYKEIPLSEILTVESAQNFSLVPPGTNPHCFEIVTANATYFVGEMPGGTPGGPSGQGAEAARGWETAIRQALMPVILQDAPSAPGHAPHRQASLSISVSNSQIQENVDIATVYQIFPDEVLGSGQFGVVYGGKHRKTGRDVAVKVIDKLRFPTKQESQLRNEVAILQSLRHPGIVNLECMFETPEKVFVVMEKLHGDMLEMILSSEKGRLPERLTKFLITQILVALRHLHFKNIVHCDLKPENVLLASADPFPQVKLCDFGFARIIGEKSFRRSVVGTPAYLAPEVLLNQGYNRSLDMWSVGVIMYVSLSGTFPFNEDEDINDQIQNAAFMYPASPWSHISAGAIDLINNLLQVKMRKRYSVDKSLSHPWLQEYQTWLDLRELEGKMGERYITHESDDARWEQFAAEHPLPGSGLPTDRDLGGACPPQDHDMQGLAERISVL

[13] = biological target: Platelet-derived growth factor receptor alpha (Homo sapiens) (UniProt P16234); assay: Inhibition of recombinant human N-terminal GST-tagged PDGFRalpha cytoplasmic domain (550 to 1089 end residues) expressed in baculovirus infected sf21 cells at 200 nM using CSKtide as substrate by electrophoretic mobility shift assay relative to control; procedure, shortened: as §1
[14] = biological target: T1, Serine/threonine-protein kinase pim-1; assay: Inhibition of full length recombinant human N-terminal His-tagged PIM1 (1 to 313 end residues) expressed in baculovirus infected sf21 cells at 200 nM using S6K2 peptide as substrate by electrophoretic mobility shift assay relative to control; procedure, shortened: as §1
[15] = biological target: T4, Serine/threonine-protein kinase pim-3 (Homo sapiens, UniProt Q86V86); assay: Inhibition of full length recombinant human N-terminal GST-tagged PIM3 (1 to 326 end residues) expressed in baculovirus infected sf21 cells at 200 nM using S6K2 peptide as substrate by electrophoretic mobility shift assay relative to control; procedure, shortened: as §1
[16] = biological target: T1, Serine/threonine-protein kinase pim-1; assay: Inhibition of full length recombinant human N-terminal His-tagged PIM1 (1 to 313 end residues) expressed in baculovirus infected sf21 cells using S6K2 peptide as substrate by electrophoretic mobility shift assay
[17] = biological target: T4, Serine/threonine-protein kinase pim-3; assay: Inhibition of full length recombinant human N-terminal GST-tagged PIM3 (1 to 326 end residues) expressed in baculovirus infected sf21 cells using S6K2 peptide as substrate by electrophoretic mobility shift assay

Structure (SMILES): CN1CCC(CNc2ccc3ncc(-c4cccc(OC(F)(F)F)c4)n3n2)CC1 [SGI-1776]
IC50 [1]: 600 nM
IC50 (WI-38): 1700 nM

Structure (SMILES): CCCCc1ccc2c(/C=C3\Oc4c(ccc(OC)c4CN4CCNCC4)C3=O)c[nH]c2n1
IC50 [3]: 2.1 nM

Structure (SMILES): O=C1/C(=C/c2c[nH]c3nc(F)ccc23)Oc2c1ccc(O)c2CN1CCNCC1
IC50 [3]: 1.8 nM

Structure (SMILES): O=C1/C(=C/c2c[nH]c3ncccc23)Oc2c1ccc(O)c2CN1CCNCC1
IC50 [3]: 2 nM
IC50 [6]: 420 nM

Structure (SMILES): CCc1ccc2c(/C=C3\Oc4c(ccc(O)c4CN4CCNCC4)C3=O)c[nH]c2n1
IC50 [3]: 16 nM

Structure (SMILES): O=C1/C(=C/c2c[nH]c3nc(Cl)ccc23)Oc2c1ccc(O)c2CN1CCNCC1
IC50 [3]: 1.4 nM
inhibition [14]: 99%
inhibition [15]: > 99%
inhibition [5]: 57%
inhibition [12]: 30%
inhibition [13]: 63%
IC50 [16]: 1.3 nM
IC50 [17]: 0.88 nM
IC50 [6]: 140 nM
inhibition [7]: 58%
solubility [8]: 130 µM (≈ 53.4 µg/mL)
inhibition at 10 µM (hERG (KCNH2)): 30%
Papp at 10 µM [9]: 1.7 ×10⁻⁶ cm/s
remaining at 1 h, 1 µM [10]: 82%
remaining at 1 h, 1 µM [11]: 63%
IC50 [1]: 200 nM
IC50 (WI-38): > 10000 nM

Structure (SMILES): N[C@@H]1CCCN(c2c(/C=C3\SC(=O)NC3=O)cccc2-c2ccccc2)C1
IC50 [1]: 12 nM
IC50 (WI-38): > 10000 nM

Structure (SMILES): Cc1ccc2c(/C=C3\Oc4c(ccc(O)c4CN4CCNCC4)C3=O)c[nH]c2n1
IC50 [3]: 3.8 nM
IC50 [6]: 510 nM

More lines, main results first:

inhibition [2]: 10%
IC50 [3]: 0.64 nM
inhibition [4]: 50%
IC50 [6]: 300 nM
inhibition [7]: 25%
solubility [8]: 130 µM (≈ 52.6 µg/mL)
Papp at 10 µM [9]: 0.13 ×10⁻⁶ cm/s
remaining at 1 h, 1 µM [10]: 74%
remaining at 1 h, 1 µM [11]: 69%
Structure (SMILES): COc1ccc2c(c1CN1CCNCC1)O/C(=C\c1c[nH]c3nc(C)ccc13)C2=O
inhibition [5]: 91%
inhibition at 10 µM (hERG (KCNH2)): 14%

IC50 [3]: 0.28 nM
inhibition [4]: 94%
inhibition [12]: 59%
inhibition [13]: 79%
Structure (SMILES): COc1ccc2c(c1CN1CCNCC1)O/C(=C\c1c[nH]c3nc(F)ccc13)C2=O
inhibition [5]: 97%

IC50 [3]: 16 nM
Structure (SMILES): COc1ccc2c(c1CN1CCNCC1)O/C(=C\c1c[nH]c3nc(-c4ccccc4)ccc13)C2=O

IC50 [3]: 0.41 nM
inhibition [14]: 99%
inhibition [15]: > 99%
inhibition [12]: 62%
inhibition [13]: 61%
IC50 [16]: 0.49 nM
IC50 [17]: 0.4 nM
IC50 [6]: 140 nM
inhibition [7]: 41%
solubility [8]: 21 µM (≈ 8.92 µg/mL)
Papp at 10 µM [9]: 0.31 ×10⁻⁶ cm/s
remaining at 1 h, 1 µM [10]: 82%
remaining at 1 h, 1 µM [11]: 58%
Structure (SMILES): COc1ccc2c(c1CN1CCNCC1)O/C(=C\c1c[nH]c3nc(Cl)ccc13)C2=O
inhibition [5]: 80%
inhibition at 10 µM (hERG (KCNH2)): 22%

Papp at 10 µM [9]: 0.89 ×10⁻⁶ cm/s
remaining at 1 h, 1 µM [10]: 68%
remaining at 1 h, 1 µM [11]: 83%
Structure (SMILES): COc1ccc2c(c1CN1CCNCC1)O/C(=C\c1n[nH]c3ccccc13)C2=O

IC50 [3]: 4.5 nM
Structure (SMILES): CCCc1ccc2c(/C=C3\Oc4c(ccc(OC)c4CN4CCNCC4)C3=O)c[nH]c2n1

inhibition [2]: > 75%
IC50 [3]: 0.84 nM
inhibition [14]: > 50%
inhibition [15]: > 50%
inhibition [4]: > 75%
IC50 [6]: 390 nM
solubility [8]: ≥ 200 µM
Papp at 10 µM [9]: 2.1 ×10⁻⁶ cm/s
remaining at 1 h, 1 µM [10]: 90%
remaining at 1 h, 1 µM [11]: 72%
Structure (SMILES): COc1ccc2c(c1CN1CCNCC1)O/C(=C\c1c[nH]c3ncccc13)C2=O
inhibition at 10 µM (hERG (KCNH2)): 19%

inhibition [2]: 10%
IC50 [3]: 1.1 nM
inhibition [4]: 50%
inhibition [12]: 90%
IC50 [6]: 290 nM
inhibition [7]: 23%
Structure (SMILES): CCc1ccc2c(/C=C3\Oc4c(ccc(OC)c4CN4CCNCC4)C3=O)c[nH]c2n1
inhibition [5]: 77%
